Data as given in ChEMBL document CHEMBL1287747, “Highly active antimycobacterial derivatives of benzoxazine” (2010).
≈ marks a conversion by molar mass, not a printed value.

Experiments:
Format in all cases: functional
[1] = test system: Mycobacterium tuberculosis; assay: Antimycobacterial activity against Mycobacterium tuberculosis CNCTC My 331/88 after 14 days by microdilution method; conditions: CNCTC My 331/88, 336 h
In short: (§1)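 Strains from the Czech National Collection of Type Cultures, tested by dilution micromethod in Šula semisynthetic medium. Incubated at 37 °C and read at 14 and 21 days. MIC is the lowest concentration inhibiting growth.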

[2] = test system: Mycobacterium tuberculosis; assay: Antimycobacterial activity against Mycobacterium tuberculosis CNCTC My 331/88 after 21 days by microdilution method; conditions: CNCTC My 331/88, 504 h; in short: as §1
[3] = test system: Mycobacterium avium; assay: Antimycobacterial activity against Mycobacterium avium CNCTC My 330/88 after 14 days by microdilution method; conditions: CNCTC My 330/88, 336 h; in short: as §1
[4] = test system: Mycobacterium avium; assay: Antimycobacterial activity against Mycobacterium avium CNCTC My 330/88 after 21 days by microdilution method; conditions: CNCTC My 330/88, 504 h; in short: as §1
[5] = test system: Mycobacterium kansasii; assay: Antimycobacterial activity against Mycobacterium kansasii CNCTC My 235/80 after 14 days by microdilution method; conditions: CNCTC My 235/80, 336 h; in short: as §1
[6] = test system: Mycobacterium kansasii; assay: Antimycobacterial activity against Mycobacterium kansasii CNCTC My 235/80 after 21 days by microdilution method; conditions: CNCTC My 235/80, 504 h; in short: as §1
[7] = test system: Mycobacterium kansasii; assay: Antimycobacterial activity against Mycobacterium kansasii 6509/96 after 14 days by microdilution method; conditions: 6509/96, 336 h
In short: (§2)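 Clinical isolate that, unlike the standard strain, is not isoniazid-resistant. Tested by dilution micromethod in Šula semisynthetic medium, with compounds added in DMSO at final 1000 down to 0.25 µmol/L in twofold steps. Löwenstein-Jensen plate used as inoculum sterility and growth control. Incubated at 37 °C and read at 14 and 21 days. MIC is the lowest concentration inhibiting growth.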

[8] = test system: Mycobacterium kansasii; assay: Antimycobacterial activity against Mycobacterium kansasii 6509/96 after 21 days by microdilution method; conditions: 6509/96, 504 h; in short: as §2

SMILES | MIC [1] | MIC [2] | MIC [3] | MIC [4] | MIC [5] | MIC [6] | MIC [7] | MIC [8]
CC(C)c1ccc(-n2c(=S)oc3ccc(F)cc3c2=S)cc1 | 0.25 µM (≈ 0.0829 µg/mL) | 0.5 µM (≈ 0.166 µg/mL) | 0.5 µM (≈ 0.166 µg/mL) | 1 µM (≈ 0.331 µg/mL) | 4 µM (≈ 1.33 µg/mL) | 8 µM (≈ 2.65 µg/mL) | 2 µM (≈ 0.663 µg/mL) | 4 µM (≈ 1.33 µg/mL)
Cc1ccc(-n2c(=O)oc3ccc(Br)cc3c2=O)cc1 | 16 µM (≈ 5.31 µg/mL) | 16 µM (≈ 5.31 µg/mL) | 31 µM (≈ 10.3 µg/mL) | 31 µM (≈ 10.3 µg/mL) | – | 62 µM (≈ 20.6 µg/mL) | – | –
Cc1ccc(-n2c(=O)oc3ccc(Br)cc3c2=S)cc1 | 0.5 µM (≈ 0.174 µg/mL) | 1 µM (≈ 0.348 µg/mL) | 32 µM (≈ 11.1 µg/mL) | 32 µM (≈ 11.1 µg/mL) | 2 µM (≈ 0.696 µg/mL) | 4 µM (≈ 1.39 µg/mL) | 2 µM (≈ 0.696 µg/mL) | 4 µM (≈ 1.39 µg/mL)
CCC(C)c1ccc(-n2c(=S)oc3ccc(F)cc3c2=S)cc1 (centres undefined) | 0.25 µM (≈ 0.0864 µg/mL) | 0.25 µM (≈ 0.0864 µg/mL) | 0.5 µM (≈ 0.173 µg/mL) | 1 µM (≈ 0.345 µg/mL) | 2 µM (≈ 0.691 µg/mL) | 4 µM (≈ 1.38 µg/mL) | 2 µM (≈ 0.691 µg/mL) | 4 µM (≈ 1.38 µg/mL)
CCc1ccc(-n2c(=O)oc3ccc(Br)cc3c2=O)cc1 | 8 µM (≈ 2.77 µg/mL) | 8 µM (≈ 2.77 µg/mL) | 32 µM (≈ 11.1 µg/mL) | 32 µM (≈ 11.1 µg/mL) | 8 µM (≈ 2.77 µg/mL) | 16 µM (≈ 5.54 µg/mL) | 16 µM (≈ 5.54 µg/mL) | 16 µM (≈ 5.54 µg/mL)
CCc1ccc(-n2c(=O)oc3ccc(Cl)cc3c2=O)cc1 | 8 µM (≈ 2.41 µg/mL) | 16 µM (≈ 4.83 µg/mL) | 16 µM (≈ 4.83 µg/mL) | 32 µM (≈ 9.66 µg/mL) | 16 µM (≈ 4.83 µg/mL) | 16 µM (≈ 4.83 µg/mL) | 16 µM (≈ 4.83 µg/mL) | 16 µM (≈ 4.83 µg/mL)
CCc1ccc(-n2c(=O)oc3cc(Cl)ccc3c2=O)cc1 | 8 µM (≈ 2.41 µg/mL) | 8 µM (≈ 2.41 µg/mL) | 8 µM (≈ 2.41 µg/mL) | 16 µM (≈ 4.83 µg/mL) | 16 µM (≈ 4.83 µg/mL) | 16 µM (≈ 4.83 µg/mL) | 16 µM (≈ 4.83 µg/mL) | 16 µM (≈ 4.83 µg/mL)
CCC(C)c1ccc(-n2c(=S)oc3cc(C)ccc3c2=S)cc1 (centres undefined) | 0.25 µM (≈ 0.0854 µg/mL) | 0.5 µM (≈ 0.171 µg/mL) | 0.25 µM (≈ 0.0854 µg/mL) | 0.5 µM (≈ 0.171 µg/mL) | 2 µM (≈ 0.683 µg/mL) | 2 µM (≈ 0.683 µg/mL) | 0.5 µM (≈ 0.171 µg/mL) | 1 µM (≈ 0.342 µg/mL)
CC(C)(C)c1ccc(-n2c(=S)oc3ccc(Cl)cc3c2=S)cc1 | 0.25 µM (≈ 0.0905 µg/mL) | 0.5 µM (≈ 0.181 µg/mL) | 1 µM (≈ 0.362 µg/mL) | 2 µM (≈ 0.724 µg/mL) | 8 µM (≈ 2.9 µg/mL) | 8 µM (≈ 2.9 µg/mL) | 8 µM (≈ 2.9 µg/mL) | 8 µM (≈ 2.9 µg/mL)
Cc1ccc2c(=S)n(-c3ccc(C(C)(C)C)cc3)c(=S)oc2c1 | 0.25 µM (≈ 0.0854 µg/mL) | 0.5 µM (≈ 0.171 µg/mL) | 0.5 µM (≈ 0.171 µg/mL) | 1 µM (≈ 0.342 µg/mL) | 2 µM (≈ 0.683 µg/mL) | 2 µM (≈ 0.683 µg/mL) | 1 µM (≈ 0.342 µg/mL) | 2 µM (≈ 0.683 µg/mL)
CC(C)c1ccc(-n2c(=O)oc3ccc(F)cc3c2=O)cc1 | 8 µM (≈ 2.39 µg/mL) | 8 µM (≈ 2.39 µg/mL) | 8 µM (≈ 2.39 µg/mL) | 16 µM (≈ 4.79 µg/mL) | 8 µM (≈ 2.39 µg/mL) | 8 µM (≈ 2.39 µg/mL) | 8 µM (≈ 2.39 µg/mL) | 16 µM (≈ 4.79 µg/mL)
Cc1ccc2c(=O)n(-c3ccc(C(C)C)cc3)c(=O)oc2c1 | – | – | – | – | – | – | 32 µM (≈ 9.45 µg/mL) | –
CCC(C)c1ccc(-n2c(=O)oc3ccc(F)cc3c2=O)cc1 (centres undefined) | 8 µM (≈ 2.51 µg/mL) | 8 µM (≈ 2.51 µg/mL) | 8 µM (≈ 2.51 µg/mL) | 8 µM (≈ 2.51 µg/mL) | 8 µM (≈ 2.51 µg/mL) | 8 µM (≈ 2.51 µg/mL) | 4 µM (≈ 1.25 µg/mL) | 8 µM (≈ 2.51 µg/mL)
CCC(C)c1ccc(-n2c(=O)oc3cc(C)ccc3c2=O)cc1 (centres undefined) | – | – | – | – | – | – | 32 µM (≈ 9.9 µg/mL) | –
CCCCc1ccc(-n2c(=O)oc3ccc(Cl)cc3c2=O)cc1 | 16 µM (≈ 5.28 µg/mL) | 16 µM (≈ 5.28 µg/mL) | 16 µM (≈ 5.28 µg/mL) | 16 µM (≈ 5.28 µg/mL) | 8 µM (≈ 2.64 µg/mL) | 8 µM (≈ 2.64 µg/mL) | 8 µM (≈ 2.64 µg/mL) | 16 µM (≈ 5.28 µg/mL)
CC(C)(C)c1ccc(-n2c(=O)oc3ccc(Cl)cc3c2=O)cc1 | 8 µM (≈ 2.64 µg/mL) | 16 µM (≈ 5.28 µg/mL) | 16 µM (≈ 5.28 µg/mL) | 32 µM (≈ 10.6 µg/mL) | 8 µM (≈ 2.64 µg/mL) | 16 µM (≈ 5.28 µg/mL) | 8 µM (≈ 2.64 µg/mL) | 8 µM (≈ 2.64 µg/mL)
CC(C)(C)c1ccc(-n2c(=O)oc3ccc(F)cc3c2=O)cc1 | 16 µM (≈ 5.01 µg/mL) | 16 µM (≈ 5.01 µg/mL) | 16 µM (≈ 5.01 µg/mL) | 16 µM (≈ 5.01 µg/mL) | 16 µM (≈ 5.01 µg/mL) | 16 µM (≈ 5.01 µg/mL) | 8 µM (≈ 2.51 µg/mL) | 16 µM (≈ 5.01 µg/mL)
CCc1ccc(-n2c(=O)oc3ccc(Br)cc3c2=S)cc1 | 0.5 µM (≈ 0.181 µg/mL) | 0.5 µM (≈ 0.181 µg/mL) | 32 µM (≈ 11.6 µg/mL) | 32 µM (≈ 11.6 µg/mL) | 8 µM (≈ 2.9 µg/mL) | 16 µM (≈ 5.8 µg/mL) | 4 µM (≈ 1.45 µg/mL) | 8 µM (≈ 2.9 µg/mL)
CC(C)c1ccc(-n2c(=O)oc3ccc(Br)cc3c2=S)cc1 | 0.25 µM (≈ 0.0941 µg/mL) | 0.5 µM (≈ 0.188 µg/mL) | 4 µM (≈ 1.51 µg/mL) | 8 µM (≈ 3.01 µg/mL) | 32 µM (≈ 12 µg/mL) | 62.5 µM (≈ 23.5 µg/mL) | 4 µM (≈ 1.51 µg/mL) | 8 µM (≈ 3.01 µg/mL)
CC(C)c1ccc(-n2c(=O)oc3ccc(F)cc3c2=S)cc1 | 0.25 µM (≈ 0.0788 µg/mL) | 0.5 µM (≈ 0.158 µg/mL) | 0.5 µM (≈ 0.158 µg/mL) | 1 µM (≈ 0.315 µg/mL) | 2 µM (≈ 0.631 µg/mL) | 4 µM (≈ 1.26 µg/mL) | 4 µM (≈ 1.26 µg/mL) | 4 µM (≈ 1.26 µg/mL)
Cc1ccc2c(=S)n(-c3ccc(C(C)C)cc3)c(=O)oc2c1 | 0.25 µM (≈ 0.0779 µg/mL) | 0.5 µM (≈ 0.156 µg/mL) | 0.5 µM (≈ 0.156 µg/mL) | 1 µM (≈ 0.311 µg/mL) | 2 µM (≈ 0.623 µg/mL) | 4 µM (≈ 1.25 µg/mL) | 1 µM (≈ 0.311 µg/mL) | 2 µM (≈ 0.623 µg/mL)
CCC(C)c1ccc(-n2c(=O)oc3ccc(Br)cc3c2=S)cc1 (centres undefined) | 0.25 µM (≈ 0.0976 µg/mL) | 0.5 µM (≈ 0.195 µg/mL) | 16 µM (≈ 6.24 µg/mL) | 32 µM (≈ 12.5 µg/mL) | 4 µM (≈ 1.56 µg/mL) | 8 µM (≈ 3.12 µg/mL) | 2 µM (≈ 0.781 µg/mL) | 4 µM (≈ 1.56 µg/mL)
CCC(C)c1ccc(-n2c(=O)oc3ccc(F)cc3c2=S)cc1 (centres undefined) | 0.25 µM (≈ 0.0823 µg/mL) | 0.5 µM (≈ 0.165 µg/mL) | 1 µM (≈ 0.329 µg/mL) | 1 µM (≈ 0.329 µg/mL) | 4 µM (≈ 1.32 µg/mL) | 4 µM (≈ 1.32 µg/mL) | 2 µM (≈ 0.659 µg/mL) | 4 µM (≈ 1.32 µg/mL)
CCC(C)c1ccc(-n2c(=O)oc3cc(C)ccc3c2=S)cc1 (centres undefined) | 0.25 µM (≈ 0.0814 µg/mL) | 0.5 µM (≈ 0.163 µg/mL) | 0.5 µM (≈ 0.163 µg/mL) | 0.5 µM (≈ 0.163 µg/mL) | 1 µM (≈ 0.325 µg/mL) | 2 µM (≈ 0.651 µg/mL) | 0.5 µM (≈ 0.163 µg/mL) | 1 µM (≈ 0.325 µg/mL)
CC(C)(C)c1ccc(-n2c(=O)oc3ccc(Cl)cc3c2=S)cc1 | 0.25 µM (≈ 0.0865 µg/mL) | 0.5 µM (≈ 0.173 µg/mL) | 1 µM (≈ 0.346 µg/mL) | 2 µM (≈ 0.692 µg/mL) | 8 µM (≈ 2.77 µg/mL) | 8 µM (≈ 2.77 µg/mL) | 4 µM (≈ 1.38 µg/mL) | 8 µM (≈ 2.77 µg/mL)
CC(C)(C)c1ccc(-n2c(=O)oc3ccc(F)cc3c2=S)cc1 | 0.25 µM (≈ 0.0823 µg/mL) | 0.5 µM (≈ 0.165 µg/mL) | 0.5 µM (≈ 0.165 µg/mL) | 1 µM (≈ 0.329 µg/mL) | 4 µM (≈ 1.32 µg/mL) | 8 µM (≈ 2.64 µg/mL) | 8 µM (≈ 2.64 µg/mL) | 8 µM (≈ 2.64 µg/mL)
Cc1ccc2c(=S)n(-c3ccc(C(C)(C)C)cc3)c(=O)oc2c1 | 0.25 µM (≈ 0.0814 µg/mL) | 0.5 µM (≈ 0.163 µg/mL) | 0.25 µM (≈ 0.0814 µg/mL) | 0.5 µM (≈ 0.163 µg/mL) | 2 µM (≈ 0.651 µg/mL) | 2 µM (≈ 0.651 µg/mL) | 1 µM (≈ 0.325 µg/mL) | 1 µM (≈ 0.325 µg/mL)
